According to PMC3277802 (Journal of Controlled Release, 2011):

Assays:
[1] = target: T1, human liver cathepsin B (Homo sapiens, UniProt P07858); test: Polyplex destabilization by DLS under cathepsin B treatment; type: in vitro ADME; settings: 4 N:P, 5.33 μg/mL DNA, pH 5, 37 °C
Outline: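 Polyplexes were formed at 4 N:P: pCMV-Luc2 plasmid (0.1 mg/mL in ddH2O) was mixed with an equal volume of polymer for 10 min at room temperature. These were added to pre-activated cathepsin B (1.28 μg/mL final, pH 5 acetate) at 5.33 μg/mL DNA final. The sample sat in a capped cuvette pre-equilibrated at 37 °C. DLS particle size was read every 15 min for 8 hrs.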

[2] = system: NIH/3T3 cells; test: Cytotoxicity by MTS assay, NIH/3T3; type: cell-based; settings: free polymer, 4 hrs exposure, MTS at 48 hrs; four-parameter fit
Outline: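 Polymers at a range of concentrations were made up in ddH2O and diluted 10-fold into reduced-serum MEM. NIH/3T3 cells were rinsed once with PBS and exposed for 4 hrs. At 48 hrs MTS reagent was added, followed by 3 hrs of incubation and absorbance reading at 490 nm. IC50 was expressed in amine equivalents and obtained by a four-parameter variable-slope nonlinear fit.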

[3] = target: T1, human liver cathepsin B; test: Cathepsin B-mediated polymer degradation; type: in vitro ADME; settings: for Cathepsin B degradation of polymer (in words): 44 μg/mL polymer, 1.28 μg/mL cathepsin B, acetate pH 5, 37 °C, SEC; for Degradation Type: Table 1 summary of peptidase susceptibility of copolymer
Outline: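 HPMA-oligolysine copolymers were made by RAFT polymerization. Cathepsin B was pre-activated with DTT/EDTA at 37 °C for 15 min, then used in pH 5 acetate/EDTA buffer at 1.28 μg/mL final. Polymer was 44 μg/mL final, at 37 °C. Aliquots taken over time were stopped with E-64. Relative differential refractive index profiles from SEC were compared, with supporting MALDI-TOF MS.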

[4] = target: T1, human liver cathepsin B; type: in vitro ADME; settings: 4 N:P, 5.33 μg/mL DNA, cathepsin B pH 5, 37 °C; normalized to plasmid-only
Outline: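 Plasmid was pre-labelled with YOYO-1 (dye:base pair 1:50, 1 hr, room temperature) and complexed with polymer at 4 N:P. Polyplexes were incubated with pre-activated cathepsin B (pH 5 acetate, 37 °C) at 5.33 μg/mL DNA final. Timed aliquots were stopped with E-64 and diluted in ddH2O. Fluorescence was read at ex 491/em 509 nm and normalized to uncomplexed plasmid signal.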

| Substance | Polyplex particle size over 8 hrs cathepsin B treatment ([1]; DLS every 15 min) | IC50 (μg/mL), NIH/3T3 [2] [µg/mL] | Cathepsin B degradation of polymer (in words) [3] | YOYO-1 fluorescence relative to free plasmid by 8 hrs of cathepsin B exposure [4] [%] | Polyplex particle size at start of cathepsin B treatment ([1]; DLS) | Polyplex particle size after 4 hrs cathepsin B treatment (plateau) ([1]; DLS every 15 min) | Degradation Type [3] |
| --- | --- | --- | --- | --- | --- | --- | --- |
| HPMA-co-MaAhxFKFLAhx(D)K10 [pHCath(D)K10] | ~ 600 nm | 28.7 |  |  |  |  |  |
| HPMA-co-MaAhxK10 [reference compound] |  |  | observed MW shift over 4hrs is comparable to 10 min with pHCathK10 |  |  |  |  |
| HPMA-co-MaAhxFKFLAhxK10 [pHCathK10] |  | 29.7 |  | 70 | ~ 150 nm | about 500 nm | Endo/exopeptidase |
| HPMA-co-MaAhx(D)FKFLAhx(D)K10 [pH(D)Cath(D)K10] | ~ 150 nm | 30.3 | no degradation |  |  |  | None |
